# Key:
# Candida albicans [1] = assay: Antifungal activity against ITC and FLC-resistant Candida albicans ATCC MYA-90819 incubated for 48 hrs by modified CLSI M27-A3 protocol based method; type: functional; details: ATCC MYA-90819, 48 h
# Candida albicans [2] = assay: Antifungal activity against ITC and FLC-susceptible Candida albicans ATCC MYA-2310 incubated for 48 hrs by modified CLSI M27-A3 protocol based method; type: functional; details: ATCC MYA-2310, 48 h
# Candida albicans [3] = assay: Antifungal activity against ITC and FLC-resistant Candida albicans ATCC MYA-1003 incubated for 48 hrs by modified CLSI M27-A3 protocol based method; type: functional; details: ATCC MYA-1003, 48 h
# Summary of the method: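 Because these Candida strains show trailing growth, MIC-2 was read, meaning 50% growth inhibition. Caspofungin and voriconazole were tested here; other controls came from earlier work.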
# Nakaseomyces glabratus = assay: Antifungal activity against Candida glabrata ATCC 2001 incubated for 48 hrs by modified CLSI M27-A3 protocol based method; type: functional; details: ATCC 2001, 48 h
# Pichia kudriavzevii = assay: Antifungal activity against Candida krusei ATCC 6258 incubated for 48 hrs by modified CLSI M27-A3 protocol based method; type: functional; details: ATCC 6258, 48 h, read-out: MIC100
# Summary of the method: (§1)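 For C. albicans ATCC 10231, C. krusei ATCC 6258 and C. parapsilosis ATCC 22019, MIC-0 was read, meaning complete growth inhibition. For azole controls, MIC-2 (50% growth inhibition) was reported instead. Caspofungin and voriconazole were tested here; other controls came from earlier work.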
# Candida parapsilosis = assay: Antifungal activity against Candida parapsilosis ATCC 22019 incubated for 48 hrs by modified CLSI M27-A3 protocol based method; type: functional; details: Lodderomyces parapsilosis, ATCC 22019, 48 h; read-out: MIC100; summary of the method: as §1
# Aspergillus flavus = assay: Antifungal activity against Aspergillus flavus ATCC MYA-3631 incubated for 48 hrs by CLSI M38-A2 protocol based method; type: functional; details: ATCC MYA-3631, 48 h, read-out: MIC100
# Aspergillus nidulans = assay: Antifungal activity against Aspergillus nidulans ATCC 38163 incubated for 48 hrs by CLSI M38-A2 protocol based method; type: functional; details: ATCC 38163, 48 h, read-out: MIC100
# [4] = Toxicity in human A549 cells assessed as reduction in cell viability incubated for 24 hrs by resazurin dye based assay
# Summary of the method: (§2)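 Toxicity tested in the nucleated lines A549 and BEAS-2B to give EC50 values. Selectivity index is EC50 against the mammalian line divided by the MIC against a given fungal strain.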
# [5] = Toxicity in human BEAS2B cells assessed as reduction in cell viability incubated for 24 hrs by resazurin dye based assay; details: BEAS-2B cells; summary of the method: as §2
# [6] = Hemolytic activity in mouse erythrocytes assessed as hemolysis level at 1.95 ug/ml incubated for 1 hr at 37 degC; type: ADME, cell-based, Erythrocyte; details: read-out: Activity
# Summary of the method: (§3)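 Mouse erythrocytes incubated 1 h at 37 °C with test agents over 1.95 to 125 µg/mL. Percent lysis is read for each concentration.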
# [7] = Hemolytic activity in mouse erythrocytes assessed as hemolysis level at 7.8 ug/ml incubated for 1 hr at 37 degC; type: ADME, cell-based, Erythrocyte; details: read-out: Activity; summary of the method: as §3
# [8] = Hemolytic activity in mouse erythrocytes assessed as hemolysis level at 15.6 ug/ml incubated for 1 hr at 37 degC; type: ADME, cell-based, Erythrocyte; details: read-out: Activity; summary of the method: as §3
# [9] = Hemolytic activity in mouse erythrocytes assessed as hemolysis level at 125 ug/ml incubated for 1 hr at 37 degC; type: ADME, cell-based, Erythrocyte; details: read-out: Activity; summary of the method: as §3
# [10] = Selectivity index, ratio of EC50 for toxicity in human BEAS2B cells to MIC50 for antifungal activity against Candida albicans ATCC 64124; type: cell-based; details: BEAS-2B cells, read-out: Selectivity Index
# Summary of the method: (§4)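 Selectivity index is the EC50 against the mammalian line (A549 or BEAS-2B) divided by the MIC against the given fungal strain.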
# [11] = Selectivity index, ratio of EC50 for toxicity in human A549 cells to MIC50 for antifungal activity against Candida albicans ATCC 64124; type: cell-based; details: read-out: Selectivity Index; summary of the method: as §4
# [12] = Selectivity index, ratio of EC50 for toxicity in human A549 cells to MIC50 for antifungal activity against ITC and FLC-susceptible Candida albicans ATCC MYA-2876; type: cell-based; details: read-out: Selectivity Index; summary of the method: as §4
# [13] = Selectivity index, ratio of EC50 for toxicity in human BEAS2B cells to MIC50 for antifungal activity against ITC and FLC-susceptible Candida albicans ATCC MYA-2876; type: cell-based; details: BEAS-2B cells, read-out: Selectivity Index
# Summary of the method: (§5)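 Ratio of the compound's EC50 against BEAS-2B cells to its MIC against the named C. albicans strain. […] For C. albicans strains other than ATCC 10231, trailing growth meant MIC-2 was taken, meaning 50% growth inhibition.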
# [14] = Selectivity index, ratio of EC50 for toxicity in human A549 cells to MIC50 for antifungal activity against ITC and FLC-resistant Candida albicans ATCC MYA-90819; type: cell-based; details: read-out: Selectivity Index; summary of the method: as §4
# [15] = Selectivity index, ratio of EC50 for toxicity in human BEAS2B cells to MIC50 for antifungal activity against ITC and FLC-resistant Candida albicans ATCC MYA-90819; type: cell-based; details: BEAS-2B cells, read-out: Selectivity Index; summary of the method: as §5
# [16] = Selectivity index, ratio of EC50 for toxicity in human BEAS2B cells to MIC50 for antifungal activity against ITC and FLC-susceptible Candida albicans ATCC MYA-2310; type: cell-based; details: BEAS-2B cells, read-out: Selectivity Index; summary of the method: as §5
# [17] = Selectivity index, ratio of EC50 for toxicity in human BEAS2B cells to MIC50 for antifungal activity against ITC and FLC-resistant Candida albicans ATCC 1237; type: cell-based; details: BEAS-2B cells, read-out: Selectivity Index; summary of the method: as §4
# [18] = Selectivity index, ratio of EC50 for toxicity in human A549 cells to MIC50 for antifungal activity against ITC and FLC-resistant Candida albicans ATCC MYA-1003; type: cell-based; details: read-out: Selectivity Index; summary of the method: as §4
# [19] = Selectivity index, ratio of EC50 for toxicity in human A549 cells to MIC50 for antifungal activity against Candida glabrata ATCC 2001; type: cell-based; details: read-out: Selectivity Index; summary of the method: as §4
# [20] = Selectivity index, ratio of […] for toxicity in human A549 cells to MIC50 for antifungal activity against Aspergillus flavus ATCC MYA-3631; type: cell-based; details: read-out: Selectivity Index
# [21] = Selectivity index, ratio of […] for toxicity in human A549 cells to MIC50 for antifungal activity against Aspergillus nidulans ATCC 38163; type: cell-based; details: read-out: Selectivity Index
# [22] = Selectivity index, ratio of […] for toxicity in human BEAS2B cells to MIC50 for antifungal activity against Aspergillus nidulans ATCC 38163; type: cell-based; details: BEAS-2B cells, read-out: Selectivity Index
# [23] = Selectivity index, ratio of […] for toxicity in human A549 cells to MIC50 for antifungal activity against Aspergillus terreus ATCC MYA-3633; type: cell-based; details: read-out: Selectivity Index
# [24] = Selectivity index, ratio of […] for toxicity in human BEAS2B cells to MIC50 for antifungal activity against Aspergillus terreus ATCC MYA-3633; type: cell-based; details: BEAS-2B cells, read-out: Selectivity Index
# in vitro = details: mouse, mouse erythrocytes
# [25] = Selectivity index, ratio of EC50 for toxicity in human A549 cells to MIC50 for antifungal activity against Candida krusei ATCC 6258
# [26] = Selectivity index, ratio of EC50 for toxicity in human BEAS2B cells to MIC50 for antifungal activity against Candida krusei ATCC 6258; details: BEAS-2B cells
Structure (SMILES),MIC50 (Candida albicans [1]) [µM],MIC50 (Candida albicans [2]) [µM],MIC50 (Candida albicans [3]) [µM],MIC50 (Nakaseomyces glabratus) [µM],MIC (Pichia kudriavzevii) [µM],MIC (Candida parapsilosis) [µM],MIC (Aspergillus flavus) [µM],MIC (Aspergillus nidulans) [µM],EC50 at 24 h [4] [µg/mL],EC50 at 24 h [5] [µg/mL],selectivity ratio [10],selectivity ratio [11],selectivity ratio [12],selectivity ratio [13],selectivity ratio [14],selectivity ratio [15],selectivity ratio [16],selectivity ratio [17],selectivity ratio [18],selectivity ratio [19],other results
CCCCCC(O)(Cn1cncn1)c1ccccc1Cl (stereo unspecified),1.6,3.3,26.5,3.3,3.3,0.41,> 106,3.3,> 31.3,> 31.3,1,1,32,32,65,65,32,32,4,32,"hemolysis at 1 h, 1.95 ug/ml [6]: 0%; hemolysis at 1 h, 7.8 ug/ml [7]: 0%; hemolysis at 1 h, 15.6 ug/ml [8]: 0%; hemolysis at 1 h, 125 ug/ml [9]: 81%; selectivity ratio [20]: 1; selectivity ratio [21]: 32; selectivity ratio [22]: 32; selectivity ratio [23]: 2; selectivity ratio [24]: 2; hemolysis at 1 h, 62.5 ug/ml (in vitro): 0%; selectivity ratio [25]: 32; selectivity ratio [26]: 32"
CCCCCC(O)(Cn1cncn1)c1ccc(F)cc1 (stereo unspecified),3.5,14.1,> 113,28.1,3.5,1.7,> 113,14.1,> 31.3,33,1,1,4,4,32,34,8,17,1,4,selectivity ratio [20]: 1; selectivity ratio [21]: 8; selectivity ratio [22]: 8; selectivity ratio [23]: 1; selectivity ratio [24]: 1; selectivity ratio [25]: 32; selectivity ratio [26]: 34
CCCCC(O)(Cn1cncn1)c1ccc(Cl)cc1Cl (stereo unspecified) [HEXACONAZOLE],6.2,6.2,3.1,12.4,0.19,< 0.1,12.4,0.76,> 31.3,> 31.3,8,8,16,16,16,16,16,4,32,8,"hemolysis at 1 h, 1.95 ug/ml [6]: 0%; hemolysis at 1 h, 7.8 ug/ml [7]: 0%; hemolysis at 1 h, 15.6 ug/ml [8]: 0%; hemolysis at 1 h, 125 ug/ml [9]: 100%; selectivity ratio [20]: 8; selectivity ratio [21]: 130; selectivity ratio [22]: 130; selectivity ratio [23]: 32; selectivity ratio [24]: 32; hemolysis at 1 h, 62.5 ug/ml (in vitro): 59%; selectivity ratio [25]: 522; selectivity ratio [26]: 522"

# From ChEMBL document CHEMBL4265871, “Novel alkylated azoles as potent antifungals” (Eur J Med Chem, 2017)
